Converted amounts (≈) assume the structure as drawn.
How the values were obtained:
[1] = test system: Mycobacterium tuberculosis; test: Antimycobacterial activity against Mycobacterium bovis BCG in 7H9 medium; type: functional; conditions: variant bovis BCG
In short: (§1)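 M. bovis BCG MIC determined in liquid medium, comparing iron conditions: cells grown in 7H9/OADC (high iron) versus low-iron chelated Sauton's medium.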

[2] = test system: Mycobacterium tuberculosis; test: Antimycobacterial activity against Mycobacterium bovis BCG in low iron containing medium; type: functional; conditions: variant bovis BCG; in short: as §1
[3] = test system: Mycobacterium tuberculosis; test: Ratio of MIC for Mycobacterium bovis BCG in 7H9 medium to MIC for Mycobacterium bovis BCG in low iron containing medium; type: functional, variant bovis BCG

## O=C(O)c1ccc(-c2ccc([N+](=O)[O-])cc2)o1
[1]
  MIC: 240 µM (≈ 56 µg/mL)
[2]
  MIC: 80 µM (≈ 18.7 µg/mL)
[3]
  Ratio: 3

From ChEMBL document CHEMBL4152320, “Discovery and development of novel salicylate synthase (MbtI) furanic inhibitors as antitubercular agents” (Eur J Med Chem, 2018)
